High-throughput results as filed in PubChem.
NR2E3 ag-1 = human photoreceptor-specific nuclear receptor agonism; Q9Y5X4; CHO-S Gal4-NCOR/VP16-NR2E3 two-hybrid, luciferase; inhibition of corepressor binding, % at 3.98 µM; 360,000 compounds, 0.35% hits; AID 602229;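 active = inhibition above the mean of all tested compounds plus 3 SD, cut at about 70% in these data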;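 also: 0% = DMSO with NR2E3 transfected cells and 100% = cells lacking NR2E3 construct; higher means lower luciferase signal from less NR2E3 corepressor binding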
proKLK7 act = proKLK7 (human) activation, primary screen | purified proKLK7, EDANS-DABCYL substrate fluorescence; 100% is mature enzyme control, 0% vehicle | activation, % at 7 µM | 370,000 compounds, 0.9% hits;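 active = activation above the mean of all tested compounds plus 3 SD, computed per campaign excluding outliers beyond control limits, cut at about 13% in these data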
ADAM10 inh = inhibitors of human ADAM10. O14672. recombinant ADAM10, EDANS/DABCYL FRET peptide cleavage, 3 h. inhibition, % at 7 µM. 370,000 compounds, 0.62% hits. AID 720582;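 active = inhibition above a per-campaign cutoff equal to the mean of compounds falling between control-based bounds plus 3 SD, cut at about 20% in these data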;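 also: 0% = DMSO wells while the 100% control is not disclosed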
ADAM17 inh = inhibits human ADAM17; P78536; recombinant ADAM17, EDANS/DABCYL FRET peptide cleavage; inhibition, % at 6.95 µM; 370,000 compounds, 0.83% hits; AID 720648;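 active = inhibition above the mean of compounds lying between control limits plus 3 SD, set per campaign, cut at about 8.5% in these data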;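 also: 0% = DMSO-only wells as the low control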
Target sequence (P78536 215-824 limits assumed): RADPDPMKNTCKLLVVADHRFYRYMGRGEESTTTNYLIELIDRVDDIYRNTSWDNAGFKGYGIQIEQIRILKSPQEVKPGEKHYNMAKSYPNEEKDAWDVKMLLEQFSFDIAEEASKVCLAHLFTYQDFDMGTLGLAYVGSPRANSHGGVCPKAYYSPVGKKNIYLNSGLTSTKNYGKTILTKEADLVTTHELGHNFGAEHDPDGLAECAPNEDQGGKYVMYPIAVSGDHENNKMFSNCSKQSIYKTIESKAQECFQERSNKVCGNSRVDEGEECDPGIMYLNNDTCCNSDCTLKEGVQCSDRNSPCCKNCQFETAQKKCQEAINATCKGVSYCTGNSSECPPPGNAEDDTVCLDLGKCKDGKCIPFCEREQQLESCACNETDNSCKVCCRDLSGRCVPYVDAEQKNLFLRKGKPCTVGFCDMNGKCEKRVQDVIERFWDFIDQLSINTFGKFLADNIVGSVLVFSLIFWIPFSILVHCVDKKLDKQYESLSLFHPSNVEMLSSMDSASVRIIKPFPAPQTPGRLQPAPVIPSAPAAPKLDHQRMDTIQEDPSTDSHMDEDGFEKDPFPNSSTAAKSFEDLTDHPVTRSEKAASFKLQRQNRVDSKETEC
NR2E3 ag-2 = NR2E3 (human) agonism; GST-NR2E3/biotin-RetCOR TR-FRET, 1536-well; 320,000 compounds, 0.12% hits; inhibition of corepressor binding, % at 4.78 µM;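 active = percent inhibition above the cutoff of mean plus 3 SD of all tested compounds, set per screening campaign, cut at about 20% in these data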;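 also: 0% = DMSO wells and 100% = biotin wells as full block of FRET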
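Test system: GST-NR2E3 and biotin-RetCOR proteins | Quantity: 1.35 nM GST-tagged NR2E3 final | Medium: Tris pH 7.5 | Also added: 7 nM biotin-RetCOR | Dosing: Compound at 4.8 µM, single dose | Timing: 5 h at 4 °C | Detection: Time-resolved FRET | Read-out basis: Percent inhibition | Benchmarks: Biotin wells as high control, 0.6% DMSO wells as low control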
GASC-1 inh = blocks human GASC-1 demethylase activity; 330,000 compounds, 0.069% hits; inhibition, % at 2.35 µM; Q9H3R0; GST-JMJD2C(1-420) H3K9me3 demethylation, DELFIA europium;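 active = more than half of a compound's replicate wells show inhibition beyond 50%, single wells judged on their own value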;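 also: signal counts dimethyl H3K9 product captured on neutravidin plate; 0% = median of DMSO wells and 100% = 0.3 times that DMSO median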
NR2E3 ag conf = NR2E3 agonism confirmed in two-hybrid assay | 2,300 compounds, 51% hits | inhibition, % at 3.98 µM | CHO-S mammalian two-hybrid NR2E3-NCOR, luciferase luminescence | AID 624378 | shares compounds with NR2E3 ag-1;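 active = average inhibition above a cutoff equal to the mean inhibition of all tested compounds plus one SD, cut at about 70% in these data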;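 also: 0% = DMSO in NR2E3 cells and 100% = DMSO in cells lacking NR2E3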
GAL4-VP16 luc = counter-screen for NR2E3 agonists: GAL4-VP16 reporter inhibitors. inhibition, % at 3.98 µM. 2,300 compounds, 29% hits. shares compounds with NR2E3 ag-1. CHO-S GAL4-VP16 luciferase reporter, luminescence;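 active = mean inhibition above a cutoff equal to the average over all tested compounds plus one standard deviation, cut at about 70% in these data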;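 also: luciferase from a UAS reporter driven by GAL4-VP16 transactivation; 0% = DMSO with VP16-transfected cells and 100% = DMSO with cells lacking VP16; higher means less reporter light so more repression of VP16 activity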
Active calls of the source: *; i = inactive; . = not tested or not shown. Shown are actives, neighbours in structure and some others; about 2.5% of the full set was active somewhere.

SMILES	NR2E3 ag-1	proKLK7 act	ADAM10 inh	ADAM17 inh	NR2E3 ag-2	GASC-1 inh	NR2E3 ag conf	GAL4-VP16 luc
OC(c1ccc(Cl)c(F)c1)c1ncc(-c2ccc(F)cc2)[nH]1 (stereo unspecified)	80*	0	8	4	.	.	78*	63
CC(=O)N(c1ccccc1)c1nnc(-c2cnc(C)cn2)s1	-96	0	-12	-4	-3	2	.	.
COCCCNC(=O)CC1C[C@H](C(=O)N2CCCCC2)[C@@]2(C)c3[nH]c4ccccc4c3CCN2C1=O (stereo partly specified)	0	0	-11	-5	.	10	.	.
c1cc2c3c(cccc3c1)C(N1CCCCC1)=N2	-26	.	.	.	-4	7	.	.
Nc1nnnn1/N=C/C(Br)=C/c1ccccc1	65	1	-3	-2	3	-4	47	31
Cc1sc2ncnc(N3CCN(S(=O)(=O)c4ccc(F)cc4)CC3)c2c1C	78*	0	0	-1	2	4	80*	74*
O=C(COC(=O)CNC(=O)c1ccccc1)Nc1ccc(F)c([N+](=O)[O-])c1	11	0	-3	0	2	1	.	.
Cc1ccc(Nc2nc(NCC3CC3)nc3ccsc23)c(C)c1	-3	-1	-1	2	.	.	.	.
COC(=O)c1cn(NC(=O)c2cc([N+](=O)[O-])ccc2F)c(=O)c2ccccc12	91*	-3	-22	-8	-1	1	82*	66
CN(C)c1ncnc2c1nnn2C1OC(CO)C(O)C1O (stereo unspecified)	89*	0	-9	-5	.	.	-9	61
Cn1c(=O)[nH]c(=O)c2c1nc(N1CCCCC1)n2CC(O)COc1ccc([N+](=O)[O-])cc1 (stereo unspecified)	-4	0	-2	-1	-2	-11	.	.
C=CCOC(=O)c1[nH]c2c(c1C)C(=O)CC(c1cc(OC)c(OC)c(OC)c1)C2 (stereo unspecified)	54	.	.	.	0	-3	73*	45
O=C(Nc1ccccc1)c1ccc(Br)c(S(=O)(=O)Nc2cccnc2)c1	-17	0	-1	2	3	-8	.	.
CCOc1ccc(S(=O)(=O)Nc2cccc(N(C)S(C)(=O)=O)c2)cc1	49	0	2	-4	0	-13	48	54
Cc1ccc(-c2cnc(C(O)c3ccc(Cl)c(F)c3)[nH]2)cc1 (stereo unspecified)	49	.	.	.	.	.	49	34
COc1ccc(-n2cnnc2SCC(=O)Nc2cc(C(C)(C)C)nn2-c2ccccc2)cc1	66	0	3	-1	-1	-2	20	15
CCN(CC)c1ccc(S(=O)(=O)Nc2cc(Cl)ccc2Cl)cc1NC(=S)NC(=O)C1CCCC1	55	-1	17	8	3	16	9	-6
Cn1ncc(SCc2ccccc2)c(Cl)c1=O	-7	0	-2	3	0	-6	.	.
CC[C@]12c3[nH]c4ccccc4c3CCN1C(=O)C(CC(=O)NCc1ccc(OC)c(OC)c1)C[C@@H]2C(=O)N1CCN(C(=O)C2CC2)CC1 (stereo partly specified)	-13	1	-24	-4	.	-8	.	.
Cc1ccc(OCC(=O)Nc2ccc3c(c2)OCCO3)cc1C	50	0	1	0	0	9	24	13
CC(NCc1ccco1)C(=O)N1CCCC1 (stereo unspecified)	.	0	-11	1	.	.	.	.
O=C(O)CCSc1nc2ccccc2s1	54	0	-8	-5	2	3	53	67
COc1ccccc1CNS(=O)(=O)c1ccc2c(c1)CC(C)N2C(=O)C1CCC1 (stereo unspecified)	72*	0	3	1	-1	0	72*	58
CCN(CC)C(=O)CN1C(=O)C2(NC(=O)c3ccccc3N2)c2ccccc21 (stereo unspecified)	13	5	-312	-77	6	11	.	.
CC(C)c1ccc(/C=C(\c2nc3ccccc3[nH]2)S(=O)(=O)c2ccccc2)cc1	100*	0	10	5	-2	-4	97*	7
